# CHOP inh: CHOP inhibition in unfolded protein response. CHO-K1 CHOP-promoter luciferase, tunicamycin-induced, 15-18 h. inhibition, % at 10 µM. 220,000 compounds, 3.8% hits. AID 2732;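 active = compounds that reduced the stress-induced luciferase reporter signal by more than about 70% of percent inhibition, limit read from the data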;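 note: 0% = tunicamycin plus vehicle and 100% = wells without tunicamycin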
# XBP1 UPR activ: activators of adaptive arm of unfolded protein response (XBP1); 330,000 compounds, 0.33% hits; CHO-XBP1 luciferase reporter, IRE1-XBP1 UPR activation, luminescence; percent of tunicamycin response, DMSO as zero; activation, % at 20 µM;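 active = versus positive control, 20 µM dose yields 30% or more activation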;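 note: 100% = tunicamycin at 10 µg/mL and 0% = DMSO only wells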
#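 Material – CHO cell line with stable XBP1 luciferase reporter · Buffer or medium – F12 plus 10% FBS · Compound – single point, 20 µM final compound, 1% DMSO · Schedule – 16-18 h cell attachment at 37 °C, then 6 h compound exposure · Signal – Steady-Glo luminescence read · Benchmarks – high control tunicamycin 10 µg/mL final, low control DMSO vehicle only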
# TLR4 MyD88 comp: blocks binding of human TLR4 to MyD88. inhibition, % at 8.4 µM. AID 861. HeLa CL3-4 TLR4/MyD88 BLA complementation, FRET ratio. O00206+Q99836. 200,000 compounds, 0.18% hits; in the data active = inhibition above about 25%;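 note: 0% = vehicle and 100% = reference inhibitor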
# TLR9-MyD88 block: inhibitors of human TLR9-MyD88 binding; 340,000 compounds, 0.21% hits; inhibition, % at 4.98 µM; CHO BLA complementation TLR9-MyD88, CCF4 FRET ratio;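 active = inhibition above the mean over all tested compounds plus 3 SD, cut at about 21% in these data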;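 note: 0% = DMSO only wells and 100% = clavulanate BLA inhibitor control wells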
# UPR CHOP act: activators of apoptotic arm of unfolded protein response (CHOP) | CHO-CHOP luciferase reporter, UPR activation, luminescence; percent of tunicamycin response over DMSO baseline | activation, % at 10 µM | 330,000 compounds, 0.34% hits;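 active = at 10 µM dose, activation of 40% or more, normalized to positive control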;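 note: 100% = tunicamycin at 10 µg/mL and 0% = DMSO alone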
#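 System: CHO CHOP reporter cells. Amount: 500 cells per well. Buffer or medium: F12 medium, 10% FBS. Compound dosing: one dose, 10 µM in 0.5% DMSO. Incubation: 6 h compound exposure at 37 °C after overnight seeding. Technique: Steady-Glo luciferase luminescence. Benchmarks: tunicamycin and DMSO controls.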
# NOD2-RIPK2 inh: inhibitors of human NOD2-RIPK2 interaction. CHO BLA complementation NOD2-RIPK2, CCF4 ratio. inhibition, % at 4.98 µM. 360,000 compounds, 0.38% hits; in the data active = inhibition above about 21%;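 note: 0% = vehicle only and 100% = reference blocker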
# NOD2 RIPK2 conf: confirmation of human NOD2-RIPK2 interaction inhibitors; inhibition, % at 4.98 µM; shares compounds with NOD2-RIPK2 inh; 1,200 compounds, 70% hits; CHO cells, NOD2-RIPK2 BLA complementation, CCF4 FRET;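 active = mean inhibition across replicates above a set limit taken from the earlier primary screen, cut at about 21% in these data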;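 note: 0% = DMSO-only wells and the high end = clavulanate BLA-blocked wells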
# NOD2 BLA counter: hits BLA reporter in NOD2-RIPK2 inhibitor counterscreen | 1,200 compounds, 57% hits | shares compounds with NOD2-RIPK2 inh | AID 624371 | CHO BLA reporter, CCF4 FRET ratio | inhibition, % at 4.98 µM;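 active = mean inhibition above the low-control mean inhibition plus three low-control SD, cut at about 11% in these data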;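 note: 0% = DMSO only wells and 100% = clavulanate high control wells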
# * = called active by the depositor; nt = not tested or not shown. Only a selection was taken, and hits are over-represented in it overall.
SMILES,CHOP inh,XBP1 UPR activ,TLR4 MyD88 comp,TLR9-MyD88 block,UPR CHOP act,NOD2-RIPK2 inh,NOD2 RIPK2 conf,NOD2 BLA counter
COc1ccc2c(c1)c(=O)oc1cc3oc(C)c(C)c3cc12,21,nt,-9,nt,nt,nt,nt,nt
O=c1ccc2cc(O)c(O)cc2o1,11,-2,12,9,-1,23*,23*,37*
NNc1nc2cccnc2n(CCNc2ncc(C(F)(F)F)cc2Cl)c1=O,2,0,1,1,0,5,nt,nt
COC(C)(C)[C@]12CC(O)(c3ccccc3)ON1[C@H]1CCCCC1N2O (some centres undefined),3,-4,-4,-8,0,-6,nt,nt
Cc1ccc2nc(N3CCN(C=O)CC3)nc(-c3ccccc3)c2c1,23,4,9,19,-2,26*,29*,38*
COc1nc(Cl)cn(-c2ccc(C)cc2)c1=O,-3,-2,-7,5,3,4,nt,nt
CCn1c(CC(=O)Nc2ccc(OC)cc2)nnc1SCC(=O)N1CCOCC1,nt,-5,nt,-14,0,1,nt,nt
O=[N+]([O-])c1cc(S(=O)(=O)Oc2ccccc2)ccc1Cl,nt,nt,nt,16,nt,58*,16,1
CCOC(=O)CNc1c(-c2ccc(Cl)cc2)nc2cnccn12,11,-4,6,4,2,28*,25*,24*
Cc1nc2sc(C(=O)c3ccccc3)c(N)c2c(C)c1C,-2,4,-3,0,2,-4,nt,nt
Cc1ccccc1NC(=O)CCC(=O)N/N=C/c1ccc(F)cc1,7,-2,-10,12,-1,-9,nt,nt
O=C(NC1CCCCC1)C(c1ccccc1)n1c(=O)c(-c2cc3ccccc3[nH]2)nc2ccccc21 (centres undefined),nt,nt,nt,nt,nt,44*,40*,66*
O=C(NCc1cccnc1)/C(=C\c1ccc(-c2ccc(Cl)c(Cl)c2)o1)S(=O)(=O)c1ccccc1,110*,nt,15,9,nt,41*,42*,-1
CN(C)S(=O)(=O)c1ccc(NC(=O)CNc2cc(S(=O)(=O)N3CCCC3)ccc2OCC(F)(F)F)cc1,-22,0,-14,1,1,-2,nt,nt
CCOC(=O)C1=C(C)N(C)C(C)=C(C(=O)OCC)C1c1ccccc1,40,3,0,-25,5,53*,-8,-2
O=C(NCc1ccco1)C(=O)c1c[nH]c2ccccc12,-8,4,8,1,5,32*,-2,-4
CC(C)(C)NC(=S)N/N=C\c1ccc(-c2ccc([N+](=O)[O-])cc2)o1,-4,2,nt,nt,3,43*,81*,83*
CN(C)CCCN(C(=O)c1ccc(S(=O)(=O)N2CCCC2)cc1)c1nc2ccc(Br)cc2s1,nt,15,nt,-21,4,2,nt,nt
CCOc1c(Br)cc(Br)cc1/C=C1\SC(N)=NC1=O,nt,-2,nt,4,2,32*,3,-3
COc1ccc([N+](=O)[O-])c(S(=O)(=O)c2ccccc2)n1,107*,-9,nt,nt,-9,33*,59*,-4
Cc1cccc(NC(=O)N2CCc3ccccc3C2)c1C,nt,0,nt,-14,4,-5,nt,nt
N#CC(C#N)=C1C=CC=CN1/C(=C\c1ccco1)C(=O)c1ccc(-c2ccccc2)cc1,107*,nt,9,15,nt,22*,78*,16*
O=C(Nc1c2c(nn1-c1ccccc1)CS(=O)C2)c1ccc2c(c1)OCO2 (centres undefined),nt,-4,nt,7,-1,-4,nt,nt
CCOc1ccc(C2C=C(c3ccccc3)Nc3nnnn32)cc1 (centres undefined),26,1,4,19,3,1,nt,nt
